Source: ChEMBL document CHEMBL1135694, “Optimization of alkylidene hydrazide based human glucagon receptor antagonists. Discovery of the highly potent and orally available 3-cyano-4-hydroxybenzoic acid [1-(2,3,5,6-tetramethylbenzyl)-1H-indol-4-ylmethylene]hydrazide” (J Med Chem, 2002)

Key:
[1] = target: Glucagon receptor (Homo sapiens, UniProt P47871); assay: In vitro binding affinity for recombinant human glucagon receptor (hGGR) in BHK cells; format: cell-based
In short: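 Membranes (4 µg) from BHK cells expressing the cloned human glucagon receptor. Compounds were diluted in DMSO, and a glucagon standard curve was run. IC50 given as mean ± SD, n = 3.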

[2] = Turnover in rat liver microsomes; format: ADME, Microsome
In short: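 Rat liver microsomes (0.331 mg/mL protein) with 10 µM compound, 1 mM UDP-GA and 1 mM NADPH in KH2PO4 buffer, pH 7.4, at 37 °C. Sampled at 0-30 min (n = 3), stopped with MeCN. Rate was taken from parent disappearance by LC-MS.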

Sequence of Glucagon receptor (P47871 whole entry): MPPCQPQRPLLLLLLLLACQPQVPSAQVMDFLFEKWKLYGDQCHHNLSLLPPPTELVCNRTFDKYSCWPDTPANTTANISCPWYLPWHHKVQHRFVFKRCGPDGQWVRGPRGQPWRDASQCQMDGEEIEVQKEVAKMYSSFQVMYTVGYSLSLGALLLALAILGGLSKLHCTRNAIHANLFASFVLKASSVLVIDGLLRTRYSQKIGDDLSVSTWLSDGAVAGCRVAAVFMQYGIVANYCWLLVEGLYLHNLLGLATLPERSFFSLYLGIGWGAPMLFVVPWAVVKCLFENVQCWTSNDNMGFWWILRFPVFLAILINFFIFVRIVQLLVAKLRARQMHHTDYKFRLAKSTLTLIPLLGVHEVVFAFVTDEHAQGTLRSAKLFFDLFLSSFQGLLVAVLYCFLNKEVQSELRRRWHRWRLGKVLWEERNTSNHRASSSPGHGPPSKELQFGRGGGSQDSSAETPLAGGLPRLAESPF

IC50 [1]	Metabolism [2]	Compound
38.8 nM	134 pmol/min/mg	O=C(N/N=C/c1ccc(NC(=O)C2CCCC2)c2ccccc12)c1ccc(O)c(Cl)c1
163 nM	31 pmol/min/mg	CC(C)S(=O)(=O)Cc1ccc(/C=N/NC(=O)c2ccc(O)c(C#N)c2)c2ccccc12
49.7 nM	302 pmol/min/mg	CCN(CC)C(=O)COc1ccc(/C=N/NC(=O)c2ccc(O)c(Cl)c2)c2ccccc12
22.6 nM	323 pmol/min/mg	CCN(CC)C(=O)Cc1ccc(/C=N/NC(=O)c2ccc(O)c(Cl)c2)c2ccccc12
51.7 nM	–	O=C(COc1ccc(/C=N/NC(=O)c2ccc(O)c(Cl)c2)c2ccccc12)Nc1ccc(Cl)cc1
5.9 nM	32 pmol/min/mg	O=C(N/N=C/c1ccc(C(=O)NCCc2ccc(Cl)cc2)c2ccccc12)c1ccc(O)c(Cl)c1
61.8 nM	178 pmol/min/mg	NC(=O)[C@H](Cc1ccccc1)NCc1ccc(/C=N/NC(=O)c2ccc(O)c(Cl)c2)c2ccccc12
181 nM	110 pmol/min/mg	CC(C)CS(=O)(=O)c1ccc(/C=N/NC(=O)c2ccc(O)c(Cl)c2)c2ccccc12
305 nM	–	O=C(N/N=C/c1cn(Cc2ccc(OC(F)F)cc2)c2ccccc12)c1ccc(O)c(Cl)c1
14.7 nM	–	O=C(N/N=C/c1ccc(OCCNCc2ccc(Cl)c(Cl)c2)c2ccccc12)c1ccc(O)c(Cl)c1
13.8 nM	254 pmol/min/mg	O=C(N/N=C/c1ccc(OCC(=O)N2CCc3ccccc3C2)c2ccccc12)c1ccc(O)c(Cl)c1
6.8 nM	14 pmol/min/mg	O=C(N/N=C/c1ccc(CS(=O)(=O)Cc2ccc(OC(F)(F)F)cc2)c2ccccc12)c1ccc(O)c(Cl)c1
357 nM	110 pmol/min/mg	CC(C)S(=O)(=O)c1ccc(/C=N/NC(=O)c2ccc(O)c(Cl)c2)c2ccccc12
16.5 nM	130 pmol/min/mg	CCN(CC)C(=O)Cc1ccc(/C=N/NC(=O)c2ccc(O)c(C#N)c2)c2ccccc12
33 nM	45 pmol/min/mg	CC(C)(C)C(=O)Nc1ccc(/C=N/NC(=O)c2ccc(O)c(Cl)c2)c2ccccc12
615 nM	–	O=C(N/N=C/c1cn(Cc2ccccc2)c2ccccc12)c1ccc(O)c(Cl)c1
3.4 nM	–	O=C(N/N=C/c1ccc(N(C(=O)C2CCCC2)C(=O)C2CCCC2)c2ccccc12)c1ccc(O)c(Cl)c1
200 nM	225 pmol/min/mg	O=C(N/N=C/c1cccc2c(CO)cccc12)c1ccc(O)c(Cl)c1
203 nM	–	O=C(N/N=C/c1ccc(O)c2ccccc12)c1ccc(O)c(Cl)c1
221 nM	–	O=C(N/N=C/c1ccc(CS(=O)(=O)C2CCCC2)c2ccccc12)c1ccc(O)c(Cl)c1
75.5 nM	–	COCc1ccc(/C=N/NC(=O)c2ccc(O)c(Cl)c2)c2ccccc12

Continued, compound first:

Compound	IC50 [1]	Metabolism [2]
O=C(N/N=C/c1ccc(OCC(=O)N2CCC(O)(c3ccc(Br)cc3)CC2)c2ccccc12)c1ccc(O)c(Cl)c1	11.4 nM	–
N#Cc1cc(C(=O)N/N=C/c2ccc(N(C(=O)C3CCCC3)C(=O)C3CCCC3)c3ccccc23)ccc1O	2.8 nM	250 pmol/min/mg
COc1cc(NC(=O)Cc2ccc(Cl)cc2)ccc1/C=N/NC(=O)c1ccc(O)c(C#N)c1	28.7 nM	–
O=C(N/N=C/c1ccc(CC(=O)N2CCN(Cc3ccccc3)CC2)c2ccccc12)c1ccc(O)c(Cl)c1	9.2 nM	359 pmol/min/mg
O=C(COc1ccc(/C=N/NC(=O)c2ccc(O)c(Cl)c2)c2ccccc12)NC1CCN(Cc2ccccc2)C1 (stereo not given)	89.3 nM	187 pmol/min/mg
COc1cc(NC(=O)CCc2ccc(C(F)(F)F)cc2)ccc1/C=N/NC(=O)c1ccc(O)c(Cl)c1.O	21.2 nM	107 pmol/min/mg
N#Cc1cc(C(=O)N/N=C/c2ccc(C(=O)N3CCN(Cc4ccc(Cl)cc4)CC3)c3ccccc23)ccc1O	4.9 nM	53 pmol/min/mg
O=C(N/N=C/c1ccc(CC(=O)N2CCN(c3ccc(F)cc3)CC2)c2ccccc12)c1ccc(O)c(Cl)c1	12.3 nM	160 pmol/min/mg
N#Cc1cc(C(=O)N/N=C/c2ccc(OCC(=O)N3CC=C(c4ccc(Br)cc4)CC3)c3ccccc23)ccc1O	6.1 nM	50 pmol/min/mg
COc1cc(NC(=O)CSc2ccc(OC(F)(F)F)cc2)ccc1/C=N/NC(=O)c1ccc(O)c(Cl)c1	14.5 nM	23 pmol/min/mg
O=C(N/N=C/c1cccc2c1ccn2Cc1ccc(Cl)c(Cl)c1)c1ccc(O)c(Cl)c1	27.5 nM	190 pmol/min/mg
CN(C)CCN(Cc1ccccc1)C(=O)Cc1ccc(/C=N/NC(=O)c2ccc(O)c(Cl)c2)c2ccccc12	6.2 nM	–
CCN(CC)C(=O)Cn1ccc2c(/C=N/NC(=O)c3ccc(O)c(Cl)c3)cccc21	2540 nM	165 pmol/min/mg
COc1cc(/C=N/NC(=O)c2ccc(O)c(Cl)c2)ccc1NC(=O)COc1ccc(OC(F)(F)F)cc1	73 nM	136 pmol/min/mg
CC1CCCCN1C(=O)Cc1ccc(/C=N/NC(=O)c2ccc(O)c(C#N)c2)c2ccccc12 (stereo not given)	11.6 nM	65 pmol/min/mg
COc1cc(OCCNCc2ccc(C(F)(F)F)cc2)ccc1/C=N/NC(=O)c1ccc(O)c(Cl)c1	133 nM	–
COc1cc(NC(=O)CCc2ccc(C(F)(F)F)cc2)ccc1/C=N/NC(=O)c1ccc(O)c(C#N)c1	15.7 nM	–

Compound	IC50 [1]	Metabolism [2]
CN(C)CCN(Cc1ccccc1)C(=O)Cc1ccc(/C=N/NC(=O)c2ccc(O)c(C#N)c2)c2ccccc12	10.4 nM	240 pmol/min/mg
CN(C)CCN(C)C(=O)Cc1ccc(/C=N/NC(=O)c2ccc(O)c(Cl)c2)c2ccccc12	441 nM	–
O=C(N/N=C/c1ccc(CC(=O)N2CCN(Cc3ccc(Cl)cc3)CC2)c2ccccc12)c1ccc(O)c(Cl)c1	4.6 nM	101 pmol/min/mg
Cc1cc(C)c(C)c(Cn2ccc3c(/C=N/NC(=O)c4ccc(O)c(Cl)c4)cccc32)c1C	5.3 nM	105 pmol/min/mg
O=C(N/N=C/c1ccc(CN2CCN(Cc3ccc(Cl)cc3)CC2)c2ccccc12)c1ccc(O)c(Cl)c1	96.7 nM	51 pmol/min/mg
COc1cc(NC(=O)CCc2ccc(C(F)(F)F)cc2)ccc1/C=N/NC(=O)c1ccc(O)c(Cl)c1	33.5 nM	–
N#Cc1cc(C(=O)N/N=C/c2cccc3c2ccn3Cc2ccc(C(F)(F)F)cc2)ccc1O	22.3 nM	59 pmol/min/mg
O=C(N/N=C/c1cccc2c(OCc3ccc(OC(F)(F)F)cc3)cccc12)c1ccc(O)c(Cl)c1	12.9 nM	–
O=C(N/N=C/c1cccc2c1ccn2Cc1ccc(OC(F)(F)F)cc1)c1ccc(O)c(Cl)c1	22.9 nM	–
CN1CCN(C(=O)Cc2ccc(/C=N/NC(=O)c3ccc(O)c(Cl)c3)c3ccccc23)CC1	268 nM	283 pmol/min/mg
O=C(N/N=C/c1ccc(OCCNCc2ccc(OC(F)(F)F)cc2)c2ccccc12)c1ccc(O)c(Cl)c1	27.7 nM	167 pmol/min/mg
COc1cc(/C=N/NC(=O)c2ccc(O)c(Cl)c2)ccc1NC(=O)Cc1csc2ccccc12	63.2 nM	74 pmol/min/mg
O=C(N/N=C/c1ccc2c(ccn2Cc2ccc(OC(F)(F)F)cc2)c1)c1ccc(O)c(Cl)c1	286 nM	–
COc1ccc2oc(C(=O)Nc3ccc(/C=N/NC(=O)c4ccc(O)c(Cl)c4)c(OC)c3)cc2c1	90.6 nM	31 pmol/min/mg
O=C(N/N=C/c1ccc(CC(=O)N2CCN(c3ccccc3F)CC2)c2ccccc12)c1ccc(O)c(Cl)c1	7.9 nM	178 pmol/min/mg
Cc1cc(C)c(Cn2ccc3c(/C=N/NC(=O)c4ccc(O)c(Cl)c4)cccc32)c(C)c1	5.8 nM	–
COc1cc(/C=N/NC(=O)c2ccc(O)c(Cl)c2)cc(Cl)c1OCCN1CCc2ccccc2C1	485 nM	–
